An excerpt weighted towards active compounds, which were near 2.1% of everything screened.
miR-122 sensor: miR-122 Renilla sensor signal increase in Huh7, primary screen, miR-122 inhibitor project, cell-based, single point, plate reader; AID 602342, 2012; 340,000 compounds, 0.3% hits; Huh7 miR-122 Renilla luciferase sensor, 48 h; neutral wells = 0, positive control = 100; activation (reporter increase), % at 12.5 µM;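 active = mean replicate activation score at least 90 and every replicate individually at or above 90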;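 also: higher luciferase means less miR-122 activity so hits act as miR-122 inhibitors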
SR-BI HDL uptake: inhibitors of SR-BI mediated HDL lipid uptake, primary screen, ldlA[mSR-BI] cells, fluorescence, single point. ldlA[mSR-BI] CHO cells, DiI-HDL uptake fluorescence, 3 h. inhibition, % at 12.5 µM. 320,000 compounds, 0.96% hits;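 active = mean replicate inhibition of at least 70% and a set share of replicates each scoring 70 or more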;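 also: 0% = median of neutral control wells and 100% = median of positive control wells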
Target sequence (Q61009 whole entry, looked up): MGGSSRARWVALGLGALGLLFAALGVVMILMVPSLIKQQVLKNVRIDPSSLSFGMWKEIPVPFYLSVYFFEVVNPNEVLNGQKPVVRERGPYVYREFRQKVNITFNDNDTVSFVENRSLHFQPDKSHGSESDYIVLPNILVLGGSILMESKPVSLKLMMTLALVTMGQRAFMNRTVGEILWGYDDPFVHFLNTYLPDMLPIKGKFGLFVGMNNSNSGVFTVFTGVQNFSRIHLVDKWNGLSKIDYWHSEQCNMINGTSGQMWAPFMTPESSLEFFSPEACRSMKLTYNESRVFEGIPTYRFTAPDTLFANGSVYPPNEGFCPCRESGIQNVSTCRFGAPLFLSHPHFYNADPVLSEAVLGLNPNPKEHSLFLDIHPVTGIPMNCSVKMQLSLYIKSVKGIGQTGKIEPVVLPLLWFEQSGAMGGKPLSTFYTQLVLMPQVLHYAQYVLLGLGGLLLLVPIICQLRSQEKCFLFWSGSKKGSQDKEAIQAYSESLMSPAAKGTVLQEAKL
ARNT-TACC3 inh: disruptors of ARNT/TACC3 protein interaction, primary screen, biochemical, AlphaScreen, single concentration; Transforming acidic coiled-coil-containing protein 3 (Homo sapiens), Q9Y6A5; AlphaScreen His-ARNT PAS-B/GST-TACC3 binding, luminescence; TACC3 fragment carries E629A point mutation; inhibition, % at 9.99 µM; 390,000 compounds, 0.66% hits;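 active = mean inhibition of replicates at least 50% and at least half of replicates each reaching 50%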;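 also: 0% = complete ARNT plus TACC3 wells and 100% = ARNT alone without TACC3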
CAL PDZ FP-1: CAL PDZ peptide-binding inhibitors, primary screen, biochemical, fluorescence polarization, Cer-tagged CAL PDZ, HTS | 330,000 compounds, 0.02% hits | inhibition, % at 20 µM | Golgi-associated PDZ and coiled-coil motif-containing protein (Homo sapiens), Q9HD26 | purified CAL PDZ, TMR-peptide fluorescence polarization, 1 h;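 active = highest replicate inhibition of at least 40%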;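 also: plate controls were DMSO neutral control wells for no effect and unlabeled competitor peptide control wells for full effect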
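Material: tagged CAL PDZ domain; buffer or medium: 25 mM sodium phosphate pH 7.4, 150 mM NaCl, TCEP, IgG, Thesit; compound dosing: single point, 20 µM; schedule: 1 h incubation at room temperature before polarization reading; measured by: FP readout, S and P plane fluorescence; read-out basis: percent inhibition from loss of millipolarization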
SR-BI DiI-HDL act: activators of SR-BI mediated DiI-HDL uptake, primary screen, ldlA[mSR-BI] CHO cells, DiI fluorescence; AID 504775, 2011; activation, % at 12.5 µM; 3 h; 100 = double the neutral-control signal; 320,000 compounds, 0.096% hits;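 active = mean replicate activation of at least 60% and every replicate at or above 60%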;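 also: 0% = median plate neutral-control signal and 100% = twice that signal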
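System: CHO ldlA[mSR-BI] cells / Medium: HEPES-buffered (25 mM, pH 7.4) F12 plus 0.5% BSA / Probe or stimulus: labelled HDL, 10 µg/mL / Doses: single compound concentration, delivered by pin transfer / Schedule: 3 h, 37 °C / Measured by: DiI fluorescence, bottom read / Measure: cell-associated DiI fluorescence as measure of HDL uptake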
CAL PDZ FP-2: untagged CAL PDZ binding inhibitors, primary screen, biochemical, fluorescence polarization, HTS; inhibition, % at 24.9 µM; Golgi-associated PDZ and coiled-coil motif-containing protein (Homo sapiens), Q9HD26; 300,000 compounds, 0.92% hits; purified CAL PDZ, TMR-peptide fluorescence polarization, 1 h;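 active = mean inhibition of at least 30% with at least half of replicates also reaching 30%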;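 also: 0% = DMSO neutral control and 100% = excess unlabeled competitor peptide PRC23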
Numbers without * were called inactive; nt = not tested or not shown; [ ] = remark or other dose.

SMILES	miR-122 sensor	SR-BI HDL uptake	ARNT-TACC3 inh	CAL PDZ FP-1	SR-BI DiI-HDL act	CAL PDZ FP-2
O=S(=O)(Nc1cccc(-n2cnnn2)c1)c1ccccc1	12.8	-19.6	-1.8	-1.6	19.6	-1.6
O=C(CSc1nccc(-c2cccs2)n1)Nc1cccc(Cl)c1Cl	0.0	-3.9	-5.2	-0.1	3.9	51.4*
COc1cc(OC)cc(-c2c(C#Cc3ccsc3)c3cc(-c4ccc5cc[nH]c5c4)ccc3n2C)c1	14.9	72.4*	-3.5	0.9	-72.4	-1.3
CC(=O)c1ccc(S(=O)(=O)N2CCn3cccc3C2C)cc1 (stereo not drawn)	nt	2.7	nt	-0.6	-2.7	1.4
O=C(NN1C(=O)CSC1=S)C(=O)NN1C(=O)CSC1=S	-0.8	-11.3	58.7*	-0.8	11.3	-3.1
COc1ccccc1/C=N/NC(=O)c1cccc(NC(=O)c2ccccc2C)c1	0.3	74.9*	nt	-2.3	-74.9	nt
O=C(O)C[C@H]1C[C@@H]2c3cc(NC(=O)Nc4ccc(F)cc4)ccc3O[C@@H]2[C@@H](CO)O1	3.2[16.7 µM]	nt	-0.3	nt	nt	nt
O=C(C[C@@H]1CC[C@H](NC(=O)c2ccc3c(c2)OCO3)[C@@H](CO)O1)NC1Cc2ccccc2C1	-11.6[16.7 µM]	nt	-9.1	nt	nt	nt
COc1ccc(C(=O)N/C(=C\c2cccs2)C(=O)N2CCN(C)CC2)cc1OC	nt	13.5	4.5	-0.7	-13.5	-3.2
C[C@@H]1CCCCO[C@H](CN(C)S(C)(=O)=O)[C@H](C)CN([C@@H](C)CO)C(=O)c2cc(NC(=O)CCC(F)(F)F)ccc2O1	-5.1[16.7 µM]	nt	nt	nt	nt	nt
COc1ccc(-c2nc3n(c(=O)c2C#N)CCS3)cc1	nt	-1.4	-2.1	-0.5	1.4	0.1
O=C(CN(Cc1ccccc1Cl)S(=O)(=O)c1ccc(Cl)cc1)N/N=C/c1ccc(C(=O)O)cc1	0.9	-17.7	51.0*	-1.3	nt	-2.9
COc1cc(/C=N/NC(=O)c2cnn3c(C)cc(-c4ccccc4)nc23)ccc1O	-3.9	77.4*	3.1	0.2	-77.4	-4.7
Cc1ncc(CO)c(/C=N/NC(=S)Nc2ccc(F)cc2)c1O	8.6	13.2	53.8*	-2.3	-13.2	-1.4
COc1ccc(-c2nnc3n2-c2ccccc2SC3)cc1OC	-3.2	1.3	-16.7	-0.8	-1.3	-5.9
CCC(C)NCC(=O)Nc1cc(S(=O)(=O)N(CC)c2ccccc2)ccc1Cl (stereo not drawn)	11.3	72.1*	-0.9	-1.8	-72.1	-2.2
CNC[C@@H]1OCCCC[C@H](C)Oc2ccc(NC(=O)Nc3ccccc3)cc2C(=O)N([C@@H](C)CO)C[C@@H]1C	7.7[16.7 µM]	nt	-1.7	nt	nt	nt
Nc1c2c(nc3ccc(Br)cc13)N(c1ccccc1)CC2	4.9	67.2	9.3	-0.9	-67.2	-5.5
CC(=O)Nc1ccc(S(=O)(=O)Nc2cccc(-c3csc(C)n3)c2)cc1	283.4*	-6.2	nt	-3.7	6.2	-0.6
O=C(NCC(c1ccco1)N1CCN(c2ccccc2)CC1)C(=O)NC1CCCCC1 (stereo not drawn)	2.8	19.4	-1.1	-0.4	-19.4	35.5*
CCOC(=O)C(NCc1ccco1)(NC(=O)c1ccccc1)C(F)(F)F (stereo not drawn)	-4.0	-16.8	1.4	-1.1	16.8	42.9*
CC(=NNc1nc2ccccc2o1)c1cc2ccccc2cn1	nt	33.4	5.0	-1.6	-33.4	-6.5
C[C@@H]1CN([C@@H](C)CO)C(=O)c2cccc(NS(=O)(=O)c3ccc(F)cc3)c2O[C@@H]1CN(C)C(=O)Nc1ccccc1	-0.3[16.7 µM]	nt	0.1	nt	nt	nt
CNC(=O)C[C@@H]1CC[C@H]2[C@H](COc3ccc(NC(=O)c4cc(C)on4)cc3C(=O)N2C)O1	4.2[16.7 µM]	nt	7.9	nt	nt	nt
Cc1ccc(-c2ccc(/C=N/NC(N)=S)o2)cc1	2.0	95.6*	11.2	-0.2	-95.6	1.6
